ChEMBL document CHEMBL1687700, “Discovery of an Orally Efficacious Imidazo[5,1-f][1,2,4]triazine Dual Inhibitor of IGF-1R and IR” (ACS Med Chem Lett, 2010)
The source made the active and inactive calls. The calls are words filed in the database; no cut-off is given here.

Tests used:
Mus musculus [1] = test: Increase in blood glucose level in CD-1 nu/nu mouse at 10 mg/kg, po after 24 hrs; assay type: functional, organism-based; set-up: dose 10 mg/kg
Summary of the method: (§1)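 Blood glucose measured in GEO xenograft mice after the last dose of a 14-day oral dosing study, over a time course to 24 h.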

Mus musculus [2] = test: Increase in blood glucose level in CD-1 nu/nu mouse at 10 mg/kg, po upto 8 hrs; assay type: functional, organism-based; set-up: dose 10 mg/kg; summary of the method: as §1
Mus musculus [3] = test: Inhibition of human IGF1R phosphorylation in human GEO cells xenografted in CD-1 nu/nu mouse assessed as sustained inhibition measured 24 hrs post last dose at 20 mg/kg, po qd administered for 14 days
[4] = target: RAC-alpha serine/threonine-protein kinase (Homo sapiens) (UniProt P31749); test: Inhibition of AKT phosphorylation in human GEO cells; assay type: cell-based
RAC-alpha serine/threonine-protein kinase (Homo sapiens), sequence (P31749 whole entry): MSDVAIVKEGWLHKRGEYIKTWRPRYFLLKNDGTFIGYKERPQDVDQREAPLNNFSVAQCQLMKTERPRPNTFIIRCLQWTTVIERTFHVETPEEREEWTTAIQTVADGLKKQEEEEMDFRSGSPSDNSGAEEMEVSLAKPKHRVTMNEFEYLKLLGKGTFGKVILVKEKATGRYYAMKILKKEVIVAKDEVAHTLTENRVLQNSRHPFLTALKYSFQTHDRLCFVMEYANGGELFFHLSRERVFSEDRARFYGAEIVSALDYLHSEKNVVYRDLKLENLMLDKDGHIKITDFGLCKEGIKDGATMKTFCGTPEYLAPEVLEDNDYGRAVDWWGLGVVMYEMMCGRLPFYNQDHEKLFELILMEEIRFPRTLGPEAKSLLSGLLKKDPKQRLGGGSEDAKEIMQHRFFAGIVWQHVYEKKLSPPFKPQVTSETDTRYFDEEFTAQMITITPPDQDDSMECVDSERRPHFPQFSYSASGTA

Mus musculus [5] = test: Oral bioavailability in CD-1 mouse at 25 mg/kg, po administered as single dose; assay type: ADME, organism-based; conditions: mouse, in vivo
[6] = Oral bioavailability in Sprague-Dawley rat at 25 mg/kg administered as single dose; assay type: ADME, organism-based; conditions: in vivo
Insulin receptor = Insulin receptor (Homo sapiens, UniProt P06213); test: Inhibition of auto-phosphorylation of human IR expressed in human HepG2 cells after 2 hrs by luminometry; assay type: cell-based
Insulin receptor, sequence (P06213 28-758 limits assumed): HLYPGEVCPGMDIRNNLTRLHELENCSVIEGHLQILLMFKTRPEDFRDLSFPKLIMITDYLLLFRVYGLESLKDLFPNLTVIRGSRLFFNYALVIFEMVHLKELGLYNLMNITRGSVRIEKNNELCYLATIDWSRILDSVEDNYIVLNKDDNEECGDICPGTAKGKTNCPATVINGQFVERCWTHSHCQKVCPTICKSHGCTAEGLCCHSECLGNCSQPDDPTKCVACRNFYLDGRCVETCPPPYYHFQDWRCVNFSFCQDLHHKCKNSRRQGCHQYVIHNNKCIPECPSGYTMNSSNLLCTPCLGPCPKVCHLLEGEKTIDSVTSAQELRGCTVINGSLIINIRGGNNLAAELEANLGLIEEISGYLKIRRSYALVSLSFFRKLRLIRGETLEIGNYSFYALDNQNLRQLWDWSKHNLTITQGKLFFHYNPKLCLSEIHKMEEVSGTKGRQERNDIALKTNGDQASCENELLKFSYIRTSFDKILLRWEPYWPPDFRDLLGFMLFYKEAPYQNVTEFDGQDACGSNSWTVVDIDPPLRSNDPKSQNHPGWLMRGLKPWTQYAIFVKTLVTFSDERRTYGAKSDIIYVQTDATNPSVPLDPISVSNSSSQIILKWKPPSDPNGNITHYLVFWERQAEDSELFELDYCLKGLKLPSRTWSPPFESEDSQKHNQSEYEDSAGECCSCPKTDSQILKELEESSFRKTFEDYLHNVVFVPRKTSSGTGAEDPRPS
Insulin receptor, sequence (P06213 763-1382 limits assumed): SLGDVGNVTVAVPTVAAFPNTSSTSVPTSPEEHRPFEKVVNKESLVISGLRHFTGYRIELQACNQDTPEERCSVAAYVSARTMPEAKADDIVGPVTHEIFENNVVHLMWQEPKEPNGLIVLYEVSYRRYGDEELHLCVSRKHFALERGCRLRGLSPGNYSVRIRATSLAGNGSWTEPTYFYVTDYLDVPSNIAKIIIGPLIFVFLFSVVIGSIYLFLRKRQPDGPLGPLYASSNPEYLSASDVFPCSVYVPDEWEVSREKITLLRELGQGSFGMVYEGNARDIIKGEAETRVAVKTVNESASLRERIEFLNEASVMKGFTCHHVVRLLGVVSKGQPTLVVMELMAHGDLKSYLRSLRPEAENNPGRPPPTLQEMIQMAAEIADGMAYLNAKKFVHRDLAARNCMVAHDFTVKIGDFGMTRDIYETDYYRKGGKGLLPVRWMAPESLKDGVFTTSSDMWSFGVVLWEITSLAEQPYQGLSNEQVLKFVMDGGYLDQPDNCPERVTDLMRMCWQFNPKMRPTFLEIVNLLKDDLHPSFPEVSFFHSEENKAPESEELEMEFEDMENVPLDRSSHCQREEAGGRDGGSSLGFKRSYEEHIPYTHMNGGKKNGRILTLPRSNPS

Cytochrome P450 3A4 = Cytochrome P450 3A4 (Homo sapiens, UniProt P08684); test: Inhibition of CYP3A4; assay type: ADME
Cytochrome P450 3A4, sequence (P08684 whole entry): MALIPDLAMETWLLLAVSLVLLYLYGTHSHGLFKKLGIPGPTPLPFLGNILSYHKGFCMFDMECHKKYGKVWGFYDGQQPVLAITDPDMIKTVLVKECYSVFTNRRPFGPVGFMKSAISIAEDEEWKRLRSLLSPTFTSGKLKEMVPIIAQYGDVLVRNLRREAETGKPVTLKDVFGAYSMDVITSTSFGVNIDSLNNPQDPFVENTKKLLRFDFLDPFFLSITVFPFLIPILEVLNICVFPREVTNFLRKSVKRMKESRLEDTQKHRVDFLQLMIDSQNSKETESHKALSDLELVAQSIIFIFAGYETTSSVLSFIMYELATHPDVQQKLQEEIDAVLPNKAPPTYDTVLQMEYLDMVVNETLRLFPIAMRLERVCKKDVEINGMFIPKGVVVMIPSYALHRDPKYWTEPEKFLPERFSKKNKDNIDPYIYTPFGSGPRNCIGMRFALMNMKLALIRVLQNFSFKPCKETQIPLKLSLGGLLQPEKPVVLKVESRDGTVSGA

[7] = Volume of distribution at steady state in CD-1 mouse at 5 mg/kg, iv administered as single dose; assay type: ADME, organism-based; set-up: dose 5 mg/kg, route intravenous; conditions: in vivo, read-out: Vdss
[8] = Permeability of the compound by PAMPA assay at pH 5.0; assay type: ADME; conditions: read-out: permeability
Summary of the method: (§2)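 Parallel artificial membrane permeability assay run at pH 5.0 and pH 7.4; permeability reported in nm/s.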

[9] = Extraction ratio of hepatic clearance to hepatic blood flow in mouse microsomes; assay type: ADME, Microsome; conditions: liver microsomes
Rattus norvegicus = species: Rattus norvegicus; test: Toxicity in rat after 14 days; assay type: organism-based; conditions: in vivo, 336 h
[10] = Volume of distribution at steady state in Sprague-Dawley rat at 5 mg/kg, iv administered as single dose; assay type: ADME, organism-based; set-up: dose 5 mg/kg, route intravenous; conditions: in vivo, read-out: Vdss
Summary of the method: (§3)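 Single 5 mg/kg iv dose used to derive clearance and Vss; median values reported per species (female rat, male rhesus monkey).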

[11] = Permeability of the compound by PAMPA assay at pH 7.4; assay type: ADME; conditions: read-out: permeability; summary of the method: as §2
Cytochrome P450 2D6 = Cytochrome P450 2D6 (Homo sapiens, UniProt P10635); test: Inhibition of CYP2D6; assay type: ADME
Cytochrome P450 2D6, sequence (P10635 whole entry): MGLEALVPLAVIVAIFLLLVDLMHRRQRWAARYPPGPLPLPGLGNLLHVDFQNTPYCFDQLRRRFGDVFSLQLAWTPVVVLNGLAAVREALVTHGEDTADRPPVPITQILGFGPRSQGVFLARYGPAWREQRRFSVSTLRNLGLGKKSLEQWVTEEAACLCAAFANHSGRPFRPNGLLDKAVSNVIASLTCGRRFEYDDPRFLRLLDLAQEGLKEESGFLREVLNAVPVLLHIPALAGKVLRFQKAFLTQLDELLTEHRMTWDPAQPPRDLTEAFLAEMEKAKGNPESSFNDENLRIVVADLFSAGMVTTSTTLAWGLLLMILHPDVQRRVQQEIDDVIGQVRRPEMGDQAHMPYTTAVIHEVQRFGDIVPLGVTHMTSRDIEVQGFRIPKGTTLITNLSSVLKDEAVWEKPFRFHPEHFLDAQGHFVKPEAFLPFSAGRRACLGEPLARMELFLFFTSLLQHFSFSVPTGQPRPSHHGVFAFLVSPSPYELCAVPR

[12] = Clearance in Sprague-Dawley rat at 5 mg/kg, iv administered as single dose; assay type: ADME, organism-based; set-up: dose 5 mg/kg, route intravenous; conditions: in vivo; summary of the method: as §3
[13] = Extraction ratio of hepatic clearance to hepatic blood flow in human microsomes; assay type: ADME, Microsome; conditions: liver microsomes
[14] = Cmax in Sprague-Dawley rat at 25 mg/kg, po administered as single dose; assay type: ADME, organism-based; set-up: dose 25 mg/kg, route oral; conditions: in vivo
[15] = target: Insulin-like growth factor 1 receptor (Homo sapiens, UniProt P08069); test: Inhibition of auto-phosphorylation of human IGF1R expressed in mouse NIH-3T3 cells after 2 hrs by luminometry; assay type: cell-based, NIH3T3
Insulin-like growth factor 1 receptor, sequence (P08069 31-736 limits assumed): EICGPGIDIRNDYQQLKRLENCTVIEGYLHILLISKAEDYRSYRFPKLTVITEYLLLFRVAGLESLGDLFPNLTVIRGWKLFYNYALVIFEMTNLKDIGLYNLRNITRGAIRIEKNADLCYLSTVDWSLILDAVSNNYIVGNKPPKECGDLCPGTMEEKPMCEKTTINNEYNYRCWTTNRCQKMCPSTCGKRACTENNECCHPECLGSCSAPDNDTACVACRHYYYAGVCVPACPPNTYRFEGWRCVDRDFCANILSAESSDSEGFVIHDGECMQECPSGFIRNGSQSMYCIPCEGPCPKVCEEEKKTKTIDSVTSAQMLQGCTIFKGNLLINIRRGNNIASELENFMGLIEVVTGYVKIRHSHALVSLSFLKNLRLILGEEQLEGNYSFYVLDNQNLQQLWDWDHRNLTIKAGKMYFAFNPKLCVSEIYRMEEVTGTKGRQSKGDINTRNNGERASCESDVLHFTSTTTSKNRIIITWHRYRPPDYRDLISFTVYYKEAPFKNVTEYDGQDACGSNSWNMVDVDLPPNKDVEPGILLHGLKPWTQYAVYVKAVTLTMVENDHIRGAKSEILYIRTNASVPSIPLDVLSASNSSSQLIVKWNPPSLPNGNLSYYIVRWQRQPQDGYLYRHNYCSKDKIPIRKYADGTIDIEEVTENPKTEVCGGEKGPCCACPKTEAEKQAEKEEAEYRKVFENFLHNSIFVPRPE
Insulin-like growth factor 1 receptor, sequence (P08069 741-1367 limits assumed): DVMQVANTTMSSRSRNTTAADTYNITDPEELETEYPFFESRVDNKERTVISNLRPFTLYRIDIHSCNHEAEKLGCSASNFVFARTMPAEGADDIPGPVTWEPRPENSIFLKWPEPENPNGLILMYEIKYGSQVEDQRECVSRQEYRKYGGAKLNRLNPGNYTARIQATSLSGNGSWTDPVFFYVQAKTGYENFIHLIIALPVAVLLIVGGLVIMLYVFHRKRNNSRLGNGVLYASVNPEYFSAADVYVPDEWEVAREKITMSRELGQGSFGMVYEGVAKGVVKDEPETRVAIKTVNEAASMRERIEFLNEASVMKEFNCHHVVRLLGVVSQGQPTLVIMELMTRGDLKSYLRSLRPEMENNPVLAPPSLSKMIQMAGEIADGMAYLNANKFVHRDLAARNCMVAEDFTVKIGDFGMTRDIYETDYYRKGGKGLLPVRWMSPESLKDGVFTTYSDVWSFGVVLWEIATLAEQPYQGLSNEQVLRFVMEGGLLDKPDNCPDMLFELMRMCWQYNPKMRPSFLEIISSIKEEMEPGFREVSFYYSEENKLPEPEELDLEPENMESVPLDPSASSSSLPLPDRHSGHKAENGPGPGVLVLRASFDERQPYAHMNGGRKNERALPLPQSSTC

[16] = Antiproliferative activity against human GEO cells expressing IGF-1R assessed as intracellular ATP content after 3 days by Cell Titre-Glo luminescent assay; assay type: functional, cell-based; conditions: 72 h
[17] = AUC in Sprague-Dawley rat at 25 mg/kg, po administered as single dose; assay type: ADME, organism-based; set-up: dose 25 mg/kg, route oral; conditions: plasma
Summary of the method: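 Single oral dose of 25 mg/kg, given as the free base in 50:50 PEG-400:25 mM tartaric acid, to female rats. Plasma AUC (ng h/mL) is reported as the median. Clearance parameters come from a separate 5 mg/kg iv dose.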

[18] = Cmax in CD-1 mouse plasma at 25 mg/kg, po administered as single dose; assay type: ADME, organism-based; set-up: dose 25 mg/kg, route oral
[19] = Genotoxicity in Salmonella Typhimurium by Ames test in presence of S9 liver microsomes; assay type: toxicity, Microsome; conditions: salmonella enterica subsp. enterica serovar typhimurium
[20] = Genotoxicity in Salmonella Typhimurium by Ames test in absence of S9 liver microsomes; assay type: toxicity, Microsome; conditions: salmonella enterica subsp. enterica serovar typhimurium
Cytochrome P450 1A2 = target: T1, Cytochrome P450 1A2 (Homo sapiens, UniProt P05177); test: Inhibition of CYP1A2; assay type: ADME
T1 sequence (P05177 whole entry): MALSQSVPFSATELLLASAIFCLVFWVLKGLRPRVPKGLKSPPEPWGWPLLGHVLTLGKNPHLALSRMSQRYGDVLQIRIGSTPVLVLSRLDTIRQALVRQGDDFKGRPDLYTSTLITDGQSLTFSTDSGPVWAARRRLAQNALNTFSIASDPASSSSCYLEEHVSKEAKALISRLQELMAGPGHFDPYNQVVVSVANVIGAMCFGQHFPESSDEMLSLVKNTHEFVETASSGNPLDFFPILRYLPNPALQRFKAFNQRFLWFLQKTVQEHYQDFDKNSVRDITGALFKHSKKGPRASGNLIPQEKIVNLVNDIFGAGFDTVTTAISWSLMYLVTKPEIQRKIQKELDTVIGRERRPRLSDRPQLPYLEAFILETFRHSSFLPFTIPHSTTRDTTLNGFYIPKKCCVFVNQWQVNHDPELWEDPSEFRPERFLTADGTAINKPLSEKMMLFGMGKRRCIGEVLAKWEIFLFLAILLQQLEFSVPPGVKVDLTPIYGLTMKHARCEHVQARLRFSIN

[21] = Antiproliferative activity against human GEO cells expressing IR assessed as intracellular ATP content after 3 days by Cell Titre-Glo luminescent assay; assay type: functional, cell-based; conditions: 72 h
[22] = Clearance in CD-1 mouse at 5 mg/kg, iv administered as single dose; assay type: ADME, organism-based; set-up: dose 5 mg/kg, route intravenous; conditions: in vivo

C[C@]1(O)C[C@@H](c2nc(-c3ccc4ccc(-c5ccccc5)nc4c3F)c3c(N)ncnn32)C1 [listing 1 of 2 here]
Activity (Mus musculus [1]): inactive | Activity (Mus musculus [2]): Active | inhibition (Mus musculus [3]): Active | inhibition [4]: Active

C[C@]1(O)C[C@@H](c2nc(-c3ccc4ccc(-c5ccccc5)nc4c3F)c3c(N)ncnn32)C1 [listing 2 of 2 here]
F (Mus musculus [5]): 162% | bioavailability [6]: 64% | IC50 (Insulin receptor): 76 nM | IC50 (Cytochrome P450 3A4): > 25000 nM | Vd [7]: 1 L/kg | Papp [8]: 109 ×10⁻⁶ cm/s | hepatic extraction ratio [9]: 0.43 | Activity (Rattus norvegicus): Non-toxic | Vd [10]: 0.97 L/kg | Papp [11]: 110 ×10⁻⁶ cm/s | IC50 (Cytochrome P450 2D6): > 25000 nM | clearance [12]: 4 mL/min/kg | hepatic extraction ratio [13]: 0.55 | Cmax [14]: 11.3 µM | IC50 [15]: 17 nM | EC50 [16]: 130 nM | AUC [17]: 62400 ng·h/mL | Cmax [18]: 20.5 µM | Activity [19]: Non-toxic | Activity [20]: Non-toxic | IC50 (Cytochrome P450 1A2): > 25000 nM | EC50 [21]: 130 nM | clearance [22]: 4 mL/min/kg
